For 40 compounds, Protection and Decrease results are on record in ChEMBL document CHEMBL1121507, “Bronchodilator and antiulcer phenoxypyrimidinones” (1980).

Assay [1] concerns Cavia porcellus. The assay can be described thus: Evaluation of bronchodilator activity at dose 60 mg/kg perorally 1 hr prior to histamine aerosol exposure. It counts as functional. As to conditions: route oral. A digest of the protocol:
(§1)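 Guinea pigs received drug po, dissolved in 1 N HCl or suspended in vehicle, 1 h before challenge. The challenge was 0.4% aqueous histamine nebulized at 6 psi into a closed chamber. Respiratory status was scored 0–4 (4 = unconsciousness). Percent protection compares the total score of 8 treated animals with a control group of 8 (control = 0, complete protection = 100), giving a single value.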

Assay [2] deals with Cavia porcellus. Kind of assay: Respiratory status of guinea pigs exposed to histamine aerosol expressed as percent protection at a dose of 3 mg/kg (po). Format: functional. In a few lines:
as §1

In assay [3] the test system is Cavia porcellus. Kind of assay: Respiratory status of guinea pigs exposed to histamine aerosol expressed as percent protection at a dose of 30 mg/kg (po). It counts as functional. A digest of the protocol: as §1
Assay [4] concerns Rattus norvegicus. Kind of assay: Evaluation of antiulcer activity (% decrease in total number of lesions in cold-restraint, stressed rats) at peroral dose 10 mg/kg. The following applies: route oral. Format: functional. A digest of the protocol:
(§2)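 Nonfasted female Sprague–Dawley rats (90–120 g) were immobilized supine and held at 12 °C for 3 h to induce gastric ulceration. Drug was suspended in saline with 10 g/L carboxymethylcellulose and 1 g/L Tween 80 and given po or ip 3 h before stress. Rats were then killed and stomachs removed. Readout: percent decrease in total lesion number versus controls. Active: p ≤ 0.05.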

Assay [5] concerns Cavia porcellus. The assay can be described thus: Respiratory status of guinea pigs exposed to histamine aerosol expressed as percent protection at a dose of 10 mg/kg (po). It counts as functional. A digest of the protocol:
as §1

Assay [6] deals with Cavia porcellus. Kind of assay: Respiratory status of guinea pigs exposed to histamine aerosol expressed as percent protection 4 hr at a dose of 60 mg/kg (po).
Assay [7] deals with Cavia porcellus. Kind of assay: Respiratory status of guinea pigs exposed to histamine aerosol expressed as percent protection at a dose of 60 mg/kg (po). Format: functional. A digest of the protocol:
as §1

Assay [8] concerns Cavia porcellus. The assay can be described thus: Respiratory status of guinea pigs exposed to histamine aerosol expressed as percent protection 8 hr at a dose of 60 mg/kg (po).
The test system of assay [9] is Rattus norvegicus. The assay can be described thus: Evaluation of antiulcer activity( percent decrease in total number of lesions in cold-restraint, stressed rats) at intraperitoneal dose at 100 mg/kg; Inactive. Format: functional. A digest of the protocol:
as §2

The test system of assay [10] is Cavia porcellus. The assay can be described thus: Respiratory status of guinea pigs exposed to histamine aerosol expressed as percent protection 2 hr at a dose of 60 mg/kg (po).
Assay [11] has as its system Rattus norvegicus. Kind of assay: Evaluation of antiulcer activity( percent decrease in total number of lesions in cold-restraint, stressed rats) at intraperitoneal dose at 32 mg/kg; Inactive. Format: functional. In a few lines: as §2
In assay [12] the test system is Rattus norvegicus. Kind of assay: Evaluation of antiulcer activity( percent decrease in total number of lesions in cold-restraint, stressed rats) at intraperitoneal dose at 100 mg/kg; Active. It counts as functional. In a few lines: as §2
Assay [13] deals with Cavia porcellus. The assay can be described thus: Respiratory status of guinea pigs exposed to histamine aerosol expressed as percent protection 8 hr at a dose of 60 mg/kg (po). Format: functional. A digest of the protocol: (§3)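 Duration study in guinea pigs: 60 mg/kg po given 2, 4 or 8 h before exposure to aerosol from 0.4% aqueous histamine nebulized at 6 psi in a closed chamber. Respiratory distress was scored 0–4. Percent protection compares the total score of 8 treated animals with 8 controls (control = 0, complete protection = 100).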

In assay [14] the test system is Rattus norvegicus. Kind of assay: Evaluation of antiulcer activity (percent decrease in total number of lesions in cold-restraint, stressed rats) at peroral dose 10 mg/kg; Active. It counts as functional. As to conditions: route oral. In a few lines:
as §2

Assay [15] deals with Cavia porcellus. Kind of assay: Respiratory status of guinea pigs exposed to histamine aerosol expressed as percent protection 2 hr at a dose of 60 mg/kg (po). Format: functional. In a few lines:
as §3

Assay [16] concerns Cavia porcellus. Kind of assay: Respiratory status of guinea pigs exposed to histamine aerosol expressed as percent protection 4 hr at a dose of 60 mg/kg (po). Format: functional. In a few lines: as §3
Assay [17] has as its system Rattus norvegicus. The assay can be described thus: Evaluation of antiulcer activity (percent decrease in total number of lesions in cold-restraint, stressed rats) at peroral dose 10 mg/kg; Inactive. As to conditions: route oral.
Assay [18] relates to Rattus norvegicus. Kind of assay: Evaluation of antiulcer activity (percent decrease in total number of lesions in cold-restraint, stressed rats) at intraperitoneal dose at 100 mg/kg; Inactive. Format: functional. A digest of the protocol:
as §2

In assay [19] the test system is Rattus norvegicus. Kind of assay: Evaluation of antiulcer activity (percent decrease in total number of lesions in cold-restraint, stressed rats) at intraperitoneal dose at 100 mg/kg; Active. Format: functional. A digest of the protocol:
as §2

The test system of assay [20] is Cavia porcellus. Kind of assay: Evaluation of bronchodilator activity at dose 60 mg/kg perorally 1 hr prior to histamine aerosol exposure; 20-30. It counts as functional. The following applies: route oral. In a few lines: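 Guinea pigs got 60 mg/kg po, either dissolved in 1 N HCl or suspended in vehicle; controls got vehicle. After 1 h each was challenged with histamine aerosol: 0.4% aqueous histamine nebulized at 6 psi into a closed chamber. Respiration was scored 0–4, with 4 being unconsciousness. Percent protection came from comparing the total score of eight treated animals with a control group of eight, giving a single value.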

In the assay with Cavia porcellus [1], `Oc1ncncc1Oc1ccccc1Cl` yielded a Protection of 13%.
In the case of `Oc1ncc(Oc2ccc(Cl)cc2)cn1`, the Protection in the assay on Cavia porcellus [2] was 22%; in the assay with Cavia porcellus [3] it was 71%; in the assay with Cavia porcellus [5] it was 37%; in the assay with Cavia porcellus [6], 94%; in the assay with Cavia porcellus [7], 92%; with Cavia porcellus [8], 88%. Moreover, the Protection in the assay on Cavia porcellus [1] is 92%; in the assay on Cavia porcellus [10] it was 94%. Further, the Decrease with Rattus norvegicus [4] amounted to 7%; in the assay with Rattus norvegicus [9], 0%.
In turn, `Oc1ncncc1Oc1cccc(Cl)c1` gave a Decrease in the assay on Rattus norvegicus [11] of 18%. For the same compound, the Protection in the assay on Cavia porcellus [1] came out at 13%.
Turning to `COc1ccc(Oc2cncnc2O)cc1`, the Decrease in the assay on Rattus norvegicus [4] is 0%. The Protection with Cavia porcellus [1] is listed as 26%.
Take `Cc1cc(C)cc(Oc2cnc(O)nc2)c1`: the Decrease stood at 50% in the assay with Rattus norvegicus [4] and 53% with Rattus norvegicus [12]. Besides, the Protection in the assay with Cavia porcellus [1] is given as 38%.
As to `Cc1ccc(Oc2cnc(O)nc2)cc1`, the Protection came to 2% in the assay with Cavia porcellus [2]; 81% in the assay on Cavia porcellus [3]; 10% with Cavia porcellus [13]; 18% in the assay on Cavia porcellus [5]; 86% in the assay with Cavia porcellus [15]; 86% with Cavia porcellus [7]. Further, the figures for the Protection in the assay with Cavia porcellus [1] and in the assay with Cavia porcellus [16] were 86% and 8%, respectively. Also, the Decrease in the assay with Rattus norvegicus [14] amounted to 57%; in the assay on Rattus norvegicus [9] it was 0%.
Consider `Oc1ncc(Oc2ccc(Cl)cc2Cl)cn1`, for which the Decrease was found to be 22% in the assay with Rattus norvegicus [4] and 19% with Rattus norvegicus [9]. This compound registered a Protection in the assay on Cavia porcellus [1] of 47%.
Taken in the same sequence, the figures for `Cc1ccc(Oc2cnc(O)nc2)cc1C` were 54%, 53% and 14%.
Consider `Cc1cccc(Oc2cnc(O)nc2O)c1`, for which the figures for the Decrease in the assay with Rattus norvegicus [4] and with Rattus norvegicus [12] were 0% and 67%, respectively. This compound also had a Protection with Cavia porcellus [1] of 7%.
As for `CSc1ccc(Oc2cnc(O)nc2)cc1`, the Decrease in the assay on Rattus norvegicus [4] and with Rattus norvegicus [9] was 0% throughout. Further, in the assay with Cavia porcellus [1], the Protection turned out to be 55%.
As to `Oc1ncc(Oc2ccccc2)cn1`, the values for the Decrease in the assay with Rattus norvegicus [14] and in the assay on Rattus norvegicus [12] were 37% and 81%, respectively. Besides, the Protection in the assay with Cavia porcellus [1] was 28%.
Consider `Cc1ccccc1Oc1cnc(O)nc1`, for which the results for the Decrease in the assay on Rattus norvegicus [4] and with Rattus norvegicus [9] were 0% and 25%, respectively. The compound further came in with a Protection with Cavia porcellus [1] of 6%.
The like results for `COc1ccc(Oc2cnc(O)nc2)cc1` were, in that order, 0%, 0% and 45%.
The like results for `CCc1ccc(Oc2cnc(O)nc2)cc1` were, in that order, 0%, 27% and 98%.
For `CCc1cccc(Oc2cnc(O)nc2)c1`, the Decrease in the assay with Rattus norvegicus [4] amounted to 28%; in the assay with Rattus norvegicus [12], 53%. In addition, the Protection in the assay on Cavia porcellus [1] is 3%.
As for `Cc1cc(Oc2cnc(O)nc2)ccc1Cl`, the values for the Decrease with Rattus norvegicus [4] and with Rattus norvegicus [9] were 0% and 14%, respectively. In the assay with Cavia porcellus [1], this compound registered a Protection of 6%.
Consider `Oc1ncncc1Oc1ccccc1`, for which the Decrease in the assay with Rattus norvegicus [4] is 0%. The compound also registered a Protection in the assay with Cavia porcellus [1] of 23%.
Take `Cc1cccc(Oc2cncnc2O)c1`: in the assay with Rattus norvegicus [4], the Decrease turned out to be 0%. Besides, the Protection in the assay on Cavia porcellus [1] is recorded as 28%.
In the case of `Oc1ncc(Oc2ccc(Br)cc2)cn1`, the Decrease in the assay on Rattus norvegicus [4] and with Rattus norvegicus [9] was 0% in each case. In the assay with Cavia porcellus [1], this compound came in with a Protection of 90%.
`Oc1ncc(Oc2cccc(Cl)c2)cn1`: the Decrease is 22% in the assay on Rattus norvegicus [4] and 0% in the assay on Rattus norvegicus [9]. In the assay with Cavia porcellus [1], this compound yielded a Protection of 22%.
As for `COc1cccc(Oc2cncnc2O)c1`, the Decrease in the assay with Rattus norvegicus [4] is reported as 0%. Further, the Protection with Cavia porcellus [1] stood at 7%.
In the assay with Cavia porcellus [1], `Oc1ncc(Sc2ccc(Cl)cc2)cn1` yielded a Protection of 63%.
`Oc1ncc(Oc2ccccc2)c(O)n1`: the Decrease with Rattus norvegicus [4] is given as 22%. In the assay on Cavia porcellus [1], this compound had a Protection of 25%.
In the assay with Cavia porcellus [1], `Oc1ncncc1Oc1ccc(Cl)c(Cl)c1` came in with a Protection of 45%.
As for `Oc1ncc(Sc2ccccc2)cn1`, the Decrease with Rattus norvegicus [4] amounted to 45%; with Rattus norvegicus [9] it was 47%. The Protection with Cavia porcellus [1] was 23%.
On to `Cc1ccc(Oc2cnc(O)nc2)c(C)c1`, for which the Decrease in the assay with Rattus norvegicus [17] is reported as 6%; with Rattus norvegicus [9], 0%.
In the assay on Rattus norvegicus [4], `Oc1ncc(Oc2ccc(Cl)cc2)c(O)n1` showed a Decrease of 35%. Moreover, the Protection in the assay on Cavia porcellus [1] is on record as 50%.
Taken in the same sequence, the figures for `Cc1ccc(Oc2cnc(O)nc2O)cc1` were 0% and 35%.
Taken in the same sequence, the figures for `Oc1ncc(Oc2cccc(C(F)(F)F)c2)cn1` were 39% and 26%.
Turning to `CC(C)c1ccc(Oc2cnc(O)nc2)cc1`, the Decrease with Rattus norvegicus [4] is 0%; with Rattus norvegicus [9], 9%. For the same compound, the Protection in the assay with Cavia porcellus [1] was found to be 0%.
In the assay on Rattus norvegicus [4], `Oc1ncncc1Oc1ccc(F)cc1` came in with a Decrease of 28%. The compound also registered a Protection in the assay on Cavia porcellus [1] of 80%.
For the compound `Oc1ncc(Oc2ccc(F)cc2)cn1`, the Decrease in the assay on Rattus norvegicus [4] and in the assay on Rattus norvegicus [9] was 0% each time. The same compound had a Protection in the assay on Cavia porcellus [1] of 66%.
On to `COc1cccc(Oc2cnc(O)nc2)c1`, for which the results for the Decrease in the assay with Rattus norvegicus [4] and in the assay on Rattus norvegicus [12] were 55% and 82%, respectively. The Protection in the assay with Cavia porcellus [1] came to 3%.
For the compound `C[S+]([O-])c1ccc(Oc2cnc(O)nc2)cc1` (configuration not stated), the Decrease in the assay with Rattus norvegicus [4] is recorded as 50%; with Rattus norvegicus [9], 0%. For the same compound, in the assay on Cavia porcellus [1], the Protection is on record as 10%.
As for `Oc1ncncc1Oc1ccc(Cl)cc1`, in the assay with Rattus norvegicus [18], the Decrease is 0%. Further, the Protection with Cavia porcellus [1] is 92%.
As to `Cc1ccc(Oc2cncnc2O)cc1`, in the assay on Rattus norvegicus [4], the Decrease came out at 27%. Besides, the Protection in the assay on Cavia porcellus [1] is 92%.
With `Cc1cccc(Sc2cnc(O)nc2)c1`, the Decrease with Rattus norvegicus [19] was found to be 78%; in the assay with Rattus norvegicus [17], 0%.
With `Cc1ccc(Sc2cnc(O)nc2)cc1`, the values for the Decrease in the assay with Rattus norvegicus [4] and in the assay with Rattus norvegicus [12] were 18% and 64%, respectively. The Protection in the assay on Cavia porcellus [1] worked out at 26%.
In turn, `Cn1c(=O)c2nc[nH]c2n(C)c1=O.O` [THEOPHYLLINE] returned a Protection with Cavia porcellus [20] of 20%.
Turning to `Cc1cccc(Oc2cnc(=O)[nH]c2)c1` [TOLIMIDONE], the Decrease with Rattus norvegicus [14] came out at 38%; in the assay with Rattus norvegicus [12] it was 70%. The compound also came in with a Protection in the assay on Cavia porcellus [1] of 3%.
